Experimental data: ChEMBL document CHEMBL1139014, “Stereochemical sensitivity of the human UDP-glucuronosyltransferases 2B7 and 2B17” (J Med Chem, 2006)
pIC50, pKi: −log10 of the molar value.

Tests used:
[1] = molecular target: T1, UDP-glucuronosyltransferase 2B7 (Homo sapiens, UniProt P16662); test: (§1) Inhibition of UGT2B7
T1 sequence (P16662 whole entry): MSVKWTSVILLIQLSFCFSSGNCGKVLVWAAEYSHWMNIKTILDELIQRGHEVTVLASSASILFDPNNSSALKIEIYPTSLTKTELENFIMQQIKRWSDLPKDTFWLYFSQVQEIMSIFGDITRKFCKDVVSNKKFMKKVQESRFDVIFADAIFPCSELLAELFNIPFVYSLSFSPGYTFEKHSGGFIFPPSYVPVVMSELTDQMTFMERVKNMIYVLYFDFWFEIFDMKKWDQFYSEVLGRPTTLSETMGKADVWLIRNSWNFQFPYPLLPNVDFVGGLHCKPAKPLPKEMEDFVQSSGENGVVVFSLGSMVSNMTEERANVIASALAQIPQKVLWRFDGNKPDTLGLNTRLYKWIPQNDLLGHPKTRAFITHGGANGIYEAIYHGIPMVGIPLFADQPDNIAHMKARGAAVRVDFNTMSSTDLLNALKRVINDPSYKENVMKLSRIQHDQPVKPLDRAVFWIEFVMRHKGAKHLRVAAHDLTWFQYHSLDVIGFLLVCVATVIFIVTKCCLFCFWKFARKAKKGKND

UGT2B7 = molecular target: T2, UGT2B7 (Homo sapiens, UniProt P16662); test: as §1; conditions: human; read-out: Imax
T2 sequence (P16662 whole entry): T1 sequence (P16662 whole entry)

[2] = molecular target: T3, UDP-glucuronosyltransferase 2B17 (Homo sapiens, UniProt O75795); test: (§2) Inhibition of UGT2B17
T3 sequence (O75795 whole entry): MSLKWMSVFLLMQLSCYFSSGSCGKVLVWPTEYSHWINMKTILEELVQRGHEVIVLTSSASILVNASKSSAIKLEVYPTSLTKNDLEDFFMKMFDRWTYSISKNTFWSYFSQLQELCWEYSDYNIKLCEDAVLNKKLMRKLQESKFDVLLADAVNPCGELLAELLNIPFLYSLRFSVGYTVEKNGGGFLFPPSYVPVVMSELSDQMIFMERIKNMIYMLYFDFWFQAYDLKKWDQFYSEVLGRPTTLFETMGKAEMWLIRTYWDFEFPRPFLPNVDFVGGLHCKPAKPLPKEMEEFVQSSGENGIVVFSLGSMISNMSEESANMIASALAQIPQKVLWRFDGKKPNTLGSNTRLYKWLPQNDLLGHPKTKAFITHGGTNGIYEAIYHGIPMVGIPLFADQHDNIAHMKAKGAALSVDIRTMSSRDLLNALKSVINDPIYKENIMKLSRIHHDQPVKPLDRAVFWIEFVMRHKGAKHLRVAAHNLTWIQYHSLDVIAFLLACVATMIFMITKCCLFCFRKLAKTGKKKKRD
Procedure, shortened: (§3)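 IC50 against UGT2B17-catalyzed glucuronidation of scopoletin, using His-tagged enzyme from insect cells at 0.1 µg/µL. Scopoletin was 300 µM (its Km) with inhibitor at 10–1000 µM. For poorly soluble aliphatic alcohols, inhibitor was 5–100 µM and scopoletin 50 µM. Buffer was 5.0 mM phosphate pH 7.4 with MgCl2 and saccharic lactone. UDPGlcA 5.0 mM; 15 min at 37 °C. Scopoletin glucuronide was read by HPLC fluorescence and fitted to the two-parameter Hill equation.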

UGT2B17 = molecular target: T4, UGT2B17 (Homo sapiens, UniProt O75795); test: as §2; conditions: human; read-out: Imax; procedure, shortened: as §3
T4 sequence (O75795 whole entry): T3 sequence (O75795 whole entry)

[3] = molecular target: T3, UDP-glucuronosyltransferase 2B17; test: Non competitive inhibition of UGT2B17-catalyzed scopoletin glucuronidation; type: functional
Procedure, shortened: (§4)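 His-tagged human UGT2B17 expressed in insect cells, 0.1 µg/µL, in 5.0 mM phosphate (pH 7.4) with 10 mM MgCl2 and 5.0 mM saccharic acid-1,4-lactone. Initial velocities were taken at scopoletin 100, 250, 500, 1000 and 2000 µM, with racemic inhibitors at three levels bracketing Kic estimated by Cheng-Prusoff. UDPGlcA (5.0 mM final) started the reaction after 5 min preincubation at 37 °C; run 15 min. Scopoletin glucuronide was measured by HPLC fluorescence. Inhibition mechanism was fitted by simultaneous nonlinear regression.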

[4] = molecular target: T1, UDP-glucuronosyltransferase 2B7; test: Competitive inhibition of UGT2B7-catalyzed scopoletin glucuronidation; type: functional
Procedure, shortened: (§5)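 Recombinant human UGT2B7 from baculovirus-infected insect cells, 0.1 µg/µL, in 5.0 mM phosphate (pH 7.4), 10 mM MgCl2 and 5.0 mM saccharic acid-1,4-lactone. Racemates were tested at three concentrations bracketing Kic estimated by Cheng-Prusoff. Scopoletin was 100–2000 µM. After 5 min preincubation at 37 °C, 5.0 mM UDPGlcA was added and the reaction ran 15 min. Glucuronide was read by HPLC fluorescence (ex 335/em 455 nm). Mechanism came from simultaneous nonlinear regression.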

[5] = molecular target: T3, UDP-glucuronosyltransferase 2B17; test: Competitive inhibition of UGT2B17-catalyzed scopoletin glucuronidation; type: functional; procedure, shortened: as §4
[6] = molecular target: T1, UDP-glucuronosyltransferase 2B7; test: Non competitive inhibition of UGT2B7-catalyzed scopoletin glucuronidation; type: functional; procedure, shortened: as §5

Structure (SMILES)	pIC50 [1]	Emax (UGT2B7)	pIC50 [2]	Emax (UGT2B17)	pKi [3]	pKi [4]	pKi [5]	pKi [6]
Cc1ccc2c(c1)[C@@H](O)CC2	3.27	64.4%	3.14	58.3%				
O[C@@H]1CCCc2ccccc21	3.47	73.6%	3.62	78.8%				
C[C@@H](O)c1c2ccccc2cc2ccccc12	3.46	19.8%	3.15	13.1%				
COc1cccc2c1CCC[C@@H]2O	3.52	80.2%	3.88	89.1%				
Cc1cc(C)c2c(c1)[C@@H](O)CCC2	3.78	83.5%	4.01	90.5%				
O[C@@H]1CCOc2ccccc21	3.29	65.8%	3.35	69.3%				
O[C@H]1CCCc2ccccc21	3.31	67.8%	3.43	76.1%				
C[C@@H](O)c1ccc2ccccc2c1			3.24	16.7%				
Cc1ccc2c(c1)[C@H](O)CCO2	3.65	83.5%	3.44	72.6%				
O=[N+]([O-])c1ccc2c(c1)[C@@H](O)CCC2	3.19	62.5%	3.52	77.4%				
C[C@@H](O)c1cccc2ccccc12	3.89	41.9%	3.41	18.9%				
Cc1cccc2c1CC[C@@H]2O	3.75	86.4%	3.22	61.7%				
O[C@H]1CCc2ccccc21	3.29	67.3%	3.26	63.4%				
COc1ccc2c(c1)[C@@H](O)CCC2	3.45	77.2%	3.67	80.4%				
O[C@@H]1CCc2ccccc21	3.56	77.1%	3.29	65.3%				
Cc1cccc2c1CC[C@H]2O (racemic)	3.50	76%	3.17	60.1%				
Cc1ccc2c(c1)C(O)CC2 (racemic)					2.84	3.52	3.37	3.20
O[C@H]1CCOc2ccccc21 (racemic)	3.29	68.7%	3.50	74.8%				
Cc1ccc2c(c1)C(O)CCO2 (racemic)					3.22	3.95	3.70	3.59
C[C@H](O)c1c2ccccc2cc2ccccc12 (racemic)	3.27	17.7%	3.22	11.1%				
C[C@H](O)c1ccc2ccccc2c1 (racemic)			3.18	9.12%				
COc1ccc2c(c1)[C@H](O)CCC2 (racemic)	3.55	80.4%	3.79	84.7%				
Cc1cc(C)c2c(c1)C(O)CCC2 (racemic)					3.72	4.00	4.24	3.72
C[C@H](O)c1cccc2ccccc12 (racemic)	3.67	31.8%	3.27	14.3%				
Cc1ccc2c(c1)[C@H](O)CC2 (racemic)	3.40	71.2%	3.31	69.6%				
COc1cccc2c1CCC[C@H]2O (racemic)	3.44	76.5%	3.95	88.9%				
O=[N+]([O-])c1ccc2c(c1)[C@H](O)CCC2 (racemic)	3.22	61.9%	3.66	83.5%				
Cc1ccc2c(c1)[C@@H](O)CCO2 (racemic)	3.74	85%	3.49	75.3%				
Cc1cc(C)c2c(c1)[C@H](O)CCC2 (racemic)	3.80	85.7%	3.84	87.8%				
